Measured values reported in paper PMC10685179 (RSC Advances, 2023).
≈ marks a conversion by molar mass, not a printed value.

Assays:
C. albicans KA205 [1] = assay: Agar well-diffusion, inhibition zone; format: cell-based, Candida albicans; conditions: for Average diameter of inhibition zone (ZI): 10 μM (DMSO), mean of three ± SEM
Procedure, shortened: (§1)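 Clinical MDR isolates from complicated UTI patients. Suspensions were made in Tryptic Soya and Sabouraud broths from subcultures on Tryptic Soya and Sabouraud agar plates. Agar well diffusion followed CLSI guidelines, with test compounds applied at 10 μM in DMSO. Fosfomycin and fluconazole were positive controls and DMSO the negative control. Zone diameters were read in mm, in triplicate.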

C. tropicalis KA205 [2] = assay: Agar well-diffusion, inhibition zone; format: cell-based, Candida tropicalis; conditions: for Average diameter of inhibition zone (ZI): 10 μM (DMSO), mean of three ± SEM
Procedure, shortened: as §1

fungal isolates [3] = assay: Agar well-diffusion, inhibition zone, fungal panel; format: cell-based
Procedure, shortened: as §1

C. albicans KA205 [4] = assay: Broth microdilution MIC and MFC; format: cell-based; conditions: Candida albicans; for MIC: KA205, 24 h; for MFC: KA205, read-out: MFC/MIC
C. tropicalis KA205 [5] = assay: Broth microdilution MIC and MFC; format: cell-based; conditions: Candida tropicalis; for MIC: KA205, 24 h; for MFC: KA205, read-out: MFC/MIC
[6] = system: MDR bacterial and fungal isolates; assay: Broth microdilution MIC/MBC/MFC, whole panel; format: cell-based; conditions: bactericidal/fungicidal if MBC or MFC not greater than four times the MIC
fungal isolates [7] = assay: Broth microdilution MIC/MFC, fungal panel; format: cell-based
fungal isolates [8] = assay: Time-kill kinetics, fungal isolates; format: cell-based; conditions: at MIC
Procedure, shortened: (§2)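 Untreated organisms served as controls. Bacteria were sampled at 0, 2, 4, 6, 8, 12, 18 and 24 h, and fungi at 0, 2, 4, 6, 8, 18, 24 and 48 h. Counts were made by plate count and plotted as log10 CFU mL−1 versus time.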

E. faecalis KA247 [9] = assay: Agar well-diffusion, inhibition zone; format: cell-based, Enterococcus faecalis; conditions: 10 μM (DMSO); mean of three ± SEM
Procedure, shortened: as §1

S. aureus KA112 [10] = assay: Agar well-diffusion, inhibition zone; format: cell-based, Staphylococcus aureus; conditions: 10 μM (DMSO); mean of three ± SEM
Procedure, shortened: as §1

E. coli KA780 [11] = assay: Agar well-diffusion, inhibition zone; format: cell-based, Escherichia coli; conditions: 10 μM (DMSO); mean of three ± SEM
Procedure, shortened: as §1

P. mirabilis KA320 [12] = assay: Agar well-diffusion, inhibition zone; format: cell-based, Proteus mirabilis; conditions: 10 μM (DMSO); mean of three ± SEM
Procedure, shortened: as §1

E. faecalis KA247 [13] = assay: Broth microdilution MIC and MBC; format: cell-based; conditions: Enterococcus faecalis, KA247, 24 h
S. aureus KA112 [14] = assay: Broth microdilution MIC and MBC; format: cell-based; conditions: Staphylococcus aureus; for MIC: KA112, 24 h; for MBC: KA112, read-out: MBC/MIC
E. coli KA780 [15] = assay: Broth microdilution MIC and MBC; format: cell-based; conditions: Escherichia coli; for MIC: KA780, 24 h; for MBC: KA780, read-out: MBC/MIC
P. mirabilis KA320 [16] = assay: Broth microdilution MIC and MBC; format: cell-based; conditions: Proteus mirabilis; for MIC: KA320, 24 h; for MBC: KA320, read-out: MBC/MIC
E. faecalis KA247 [17] = assay: Checkerboard microdilution synergy with fosfomycin; format: cell-based, Enterococcus faecalis; conditions: for Fractional inhibitory concentration index (ΣFICI): combination with fosfomycin
S. aureus KA112 [18] = assay: Checkerboard microdilution synergy with fosfomycin; format: cell-based, Staphylococcus aureus; conditions: for Fractional inhibitory concentration index (ΣFICI): combination with fosfomycin
E. coli KA780 [19] = assay: Checkerboard microdilution synergy with fosfomycin; format: cell-based, Escherichia coli; conditions: for Fractional inhibitory concentration index (ΣFICI): combination with fosfomycin
P. mirabilis KA320 [20] = assay: Checkerboard microdilution synergy with fosfomycin; format: cell-based, Proteus mirabilis; conditions: for Fractional inhibitory concentration index (ΣFICI): combination with fosfomycin
C. tropicalis KA205 [21] = assay: Checkerboard microdilution synergy with fluconazole; format: cell-based, Candida tropicalis; conditions: for Fractional inhibitory concentration index (ΣFICI): combination with fluconazole
MDR microbial isolates = assay: Time-kill kinetics, whole panel; format: cell-based; conditions: all pathogenic isolates
Procedure, shortened: as §2

bacterial isolates = assay: Time-kill kinetics, bacterial isolates; format: cell-based; conditions: at MIC
Procedure, shortened: as §2

[22] = system: fosfomycin-resistant (FO-R) E. coli KA780; assay: SEM of outer membrane integrity; format: cell-based; conditions: at MIC, compared with DMSO
[23] = system: BNL: mouse normal liver cells; assay: SRB cytotoxicity assay on normal cells; format: cell-based
Procedure, shortened: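 Mouse normal liver BNL cells were grown in DMEM with 10% heat-inactivated FBS, penicillin and streptomycin, at 37 °C in 5% CO2. […] SRB assay: 10% TCA fixation at 4 °C for 1 h, 0.4% SRB for 10 min at room temperature, 1% acetic acid washes, 10 mM Tris solubilisation, absorbance at 540 nm. Mean of three, with SD.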

E. coli MurA enzyme = E. coli MurA enzyme (Escherichia coli, UniProt P0A749); assay: MurA enzyme inhibition assay; format: biochemical; conditions: for remaining activity at 100 µM: read-out: RA (residual activity), at 100 μM
Sequence of E. coli MurA enzyme (P0A749 whole entry): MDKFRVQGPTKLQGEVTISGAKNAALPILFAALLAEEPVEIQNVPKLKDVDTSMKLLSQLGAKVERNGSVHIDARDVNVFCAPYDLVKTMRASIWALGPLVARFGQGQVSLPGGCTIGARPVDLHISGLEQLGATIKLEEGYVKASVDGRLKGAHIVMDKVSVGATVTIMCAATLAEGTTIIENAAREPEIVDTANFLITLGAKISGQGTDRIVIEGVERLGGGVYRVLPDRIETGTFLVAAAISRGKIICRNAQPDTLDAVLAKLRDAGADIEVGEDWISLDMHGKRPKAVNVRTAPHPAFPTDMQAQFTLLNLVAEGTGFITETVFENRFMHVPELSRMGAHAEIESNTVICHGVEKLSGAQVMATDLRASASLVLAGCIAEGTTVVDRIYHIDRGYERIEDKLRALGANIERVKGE

[24] = Physical and chemical stability after gamma irradiation; format: physicochemical; conditions: gamma radiation 3.0 kGy to 20.0 kGy; for stability of the chemical structure after irradiation: UV-VIS spectrophotometer
Procedure, shortened: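 Compound powders in sterile tubes were irradiated by a 60Co source at 3.0, 5.0, 7.0, 10.0, 15.0 and 20.0 kGy, at a dose rate of 0.9 kGy h−1. Non-irradiated and irradiated samples were checked for physical and chemical changes by UV-VIS spectrophotometry at 560 nm.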

C. albicans KA205 [25] = assay: Checkerboard microdilution synergy with fluconazole; format: cell-based, Candida albicans

SMILES	MIC (C. albicans KA205 [4])	MFC (C. albicans KA205 [4])	MIC (C. tropicalis KA205 [5])	MFC (C. tropicalis KA205 [5])	time of maximum killing rate / maximum reduction in cell counts (fungal isolates [8])	Average diameter of inhibition zone (ZI) (E. faecalis KA247 [9])	Average diameter of inhibition zone (ZI) (S. aureus KA112 [10])	Average diameter of inhibition zone (ZI) (E. coli KA780 [11])	Average diameter of inhibition zone (ZI) (P. mirabilis KA320 [12])	Average diameter of inhibition zone (ZI) (C. albicans KA205 [1])	Average diameter of inhibition zone (ZI) (C. tropicalis KA205 [2])	MIC (E. faecalis KA247 [13])	MIC (S. aureus KA112 [14])	MBC (S. aureus KA112 [14])	MIC (E. coli KA780 [15])	MBC (E. coli KA780 [15])	MIC (P. mirabilis KA320 [16])	MBC (P. mirabilis KA320 [16])	combination effect (E. faecalis KA247 [17])	Fractional inhibitory concentration index (ΣFICI) (E. faecalis KA247 [17])	also measured
OC(Cn1cncn1)(Cn1cncn1)c1ccc(F)cc1F [FCA, fluconazole, reference compound]	2 µg/mL (≈ 6.53 µM)	1 µg/mL (≈ 3.27 µM)	4 µg/mL (≈ 13.1 µM)	0.5 µg/mL (≈ 1.63 µM)	48 h																zone of inhibition at 10 µM (C. albicans KA205 [1]; Candida albicans, KA205, read-out: Average diameter of inhibition zone (ZI)): 17 ± 0.99 mm; zone of inhibition at 10 µM (C. tropicalis KA205 [2]; Candida tropicalis, KA205, read-out: Average diameter of inhibition zone (ZI)): 17 ± 0.15 mm; zone of inhibition at 10 µM (fungal isolates [3]): 17 mm; bactericidal/fungicidal effect [6]: bactericidal and fungicidal activities; MFC (fungal isolates [7]): 2 µg/mL (≈ 6.53 µM)
O=[N+]([O-])c1ccc(-c2nn(-c3ccccc3)c3sc(NC(c4ccccc4O)P(=O)(Oc4ccccc4)Oc4ccccc4)nc23)cc1 (stereo not drawn) [Compound 5a, Diphenyl((2-hydroxyphenyl)((3-(4-nitrophenyl)-1-phenyl-1H-pyrazolo[4,3-d]thiazol-5-yl)amino)methyl)phosphonate]	0.125 µg/mL (≈ 0.185 µM)	0.5 µg/mL (≈ 0.74 µM)	0.125 µg/mL (≈ 0.185 µM)	1 µg/mL (≈ 1.48 µM)	16 h	24 ± 0.20 mm	24 ± 0.51 mm	25 ± 0.28 mm	23 ± 0.44 mm	22 ± 0.76 mm	22 ± 0.43 mm	0.125 µg/mL (≈ 0.185 µM)	0.06 µg/mL (≈ 0.0888 µM)	0.5 µg/mL (≈ 0.74 µM)	0.06 µg/mL (≈ 0.0888 µM)	0.5 µg/mL (≈ 0.74 µM)	0.125 µg/mL (≈ 0.185 µM)	0.5 µg/mL (≈ 0.74 µM)	S (FICI ≤ 0.5 (synergism))	0.5	combination effect (S. aureus KA112 [18]): S (FICI ≤ 0.5 (synergism)); Fractional inhibitory concentration index (ΣFICI) (S. aureus KA112 [18]): 0.25; combination effect (E. coli KA780 [19]): S (FICI ≤ 0.5 (synergism)); Fractional inhibitory concentration index (ΣFICI) (E. coli KA780 [19]): 0.25; combination effect (P. mirabilis KA320 [20]): S (FICI ≤ 0.5 (synergism)); Fractional inhibitory concentration index (ΣFICI) (P. mirabilis KA320 [20]): 0.5; combination effect (C. tropicalis KA205 [21]): S (FICI ≤ 0.5 (synergism)); Fractional inhibitory concentration index (ΣFICI) (C. tropicalis KA205 [21]): 0.5; microbial reduction relative to the initial inoculum (MDR microbial isolates): ≥ 3 log10; time of maximum killing rate (bacterial isolates): 6 h; effect on outer membrane (SEM image) [22]: perturbation in the membrane and distinct ruptures of the OM integrity; IC50 [23]: > 100 µM; IC50 (E. coli MurA enzyme; IC50, preincubation 0 min): 41 µM; IC50 (E. coli MurA enzyme; IC50, preincubation 10 min): 3.8 µM; remaining activity at 100 µM (E. coli MurA enzyme; preincubation 10 min): 0%; physical changes (odor, color, clarity, solubility, and form) after irradiation [24]: no changes occurred; stability of the chemical structure after irradiation [24]: confirmed the stability of the chemical structure
CN(C)c1ccc(C(Nc2nc3c(-c4ccc([N+](=O)[O-])cc4)nn(-c4ccccc4)c3s2)P(=O)(Oc2ccccc2)Oc2ccccc2)cc1 (stereo not drawn) [Compound 5b, Diphenyl((4-(dimethylamino)phenyl)((3-(4-nitrophenyl)-1-phenyl-1H-pyrazolo[4,3-d]thiazol-5-yl)amino)methyl)phosphonate]	0.125 µg/mL (≈ 0.178 µM)	1 µg/mL (≈ 1.42 µM)	0.5 µg/mL (≈ 0.712 µM)	0.5 µg/mL (≈ 0.712 µM)	18 h	23 ± 0.88 mm	24 ± 0.03 mm	25 ± 0.00 mm	23 ± 0.78 mm	22 ± 0.22 mm	21 ± 0.32 mm	0.125 µg/mL (≈ 0.178 µM)	0.06 µg/mL (≈ 0.0854 µM)	1 µg/mL (≈ 1.42 µM)	0.06 µg/mL (≈ 0.0854 µM)	0.5 µg/mL (≈ 0.712 µM)	0.25 µg/mL (≈ 0.356 µM)	0.5 µg/mL (≈ 0.712 µM)	S (FICI ≤ 0.5 (synergism))	0.5	combination effect (S. aureus KA112 [18]): S (FICI ≤ 0.5 (synergism)); Fractional inhibitory concentration index (ΣFICI) (S. aureus KA112 [18]): 0.5; combination effect (E. coli KA780 [19]): S (FICI ≤ 0.5 (synergism)); Fractional inhibitory concentration index (ΣFICI) (E. coli KA780 [19]): 0.25; combination effect (P. mirabilis KA320 [20]): S (FICI ≤ 0.5 (synergism)); Fractional inhibitory concentration index (ΣFICI) (P. mirabilis KA320 [20]): 0.25; combination effect (C. albicans KA205 [25]): P (0.5 < FICI > 1 (partial synergism)); Fractional inhibitory concentration index (ΣFICI) (C. albicans KA205 [25]; combination with fluconazole): 0.75; combination effect (C. tropicalis KA205 [21]): P (0.5 < FICI > 1 (partial synergism)); Fractional inhibitory concentration index (ΣFICI) (C. tropicalis KA205 [21]): 0.75; microbial reduction relative to the initial inoculum (MDR microbial isolates): ≥ 3 log10; time of maximum killing rate (bacterial isolates): 8 h; effect on outer membrane (SEM image) [22]: perturbation in the membrane and distinct ruptures of the OM integrity; IC50 [23]: > 100 µM; IC50 (E. coli MurA enzyme; IC50, preincubation 0 min): 45 µM; IC50 (E. coli MurA enzyme; IC50, preincubation 10 min): 4.5 µM; RA (residual activity) (E. coli MurA enzyme; at 100 μM, preincubation 10 min): 4 ± 0.55%; remaining activity at 100 µM (E. coli MurA enzyme; preincubation 10 min): 7%; physical changes (odor, color, clarity, solubility, and form) after irradiation [24]: no changes occurred; stability of the chemical structure after irradiation [24]: confirmed the stability of the chemical structure
